Assay results: ChEMBL document CHEMBL3244143, “Synthesis and gastric antisecretory properties of an 8-aza-and a 10-oxa-8,12-secoprostaglandin” (1978)

Columns and labels:
Rattus norvegicus [1] = experiment: Antisecretory activity in rat assessed as decrease in volume of gastric secretion at 1.5 mg/kg, sc immediately after surgery and again 2 hrs later measured after 4 hrs of pyloric ligation; type: functional, Stomach; set-up: scale not given: the % may be the effect or the level left; conditions: route subcutaneous
Outline: (§1)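 Pylorus-ligated rats under ether anesthesia via midline incision; 1.5 mg/kg sc given immediately after surgery and again 2.0 h later (total 3 mg/kg), diluted in phosphate buffer pH 7.4, 1 mL/kg. Six rats per compound plus vehicle control group. Killed 4 h after ligation; gastric volume measured, contents centrifuged 5000 rpm 10 min, supernatant titrated with 0.1 N NaOH to pH 7.0 (mequiv); % change vs control.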

Rattus norvegicus [2] = experiment: Antisecretory activity in rat assessed as decrease in total acid at 1.5 mg/kg, sc immediately after surgery and again 2 hrs later measured after 4 hrs of pyloric ligation; type: functional; set-up: scale not given: the % may be the effect or the level left; conditions: route subcutaneous; outline: as §1

Compound	Activity (Rattus norvegicus [1])	Activity (Rattus norvegicus [2])
CCCCCC(O)/C=C/CCOC(=O)CCCCCCCC(=O)OC (stereo not given)	25%	34%
CCCCCC(O)/C=C/CCCC(=O)N(C)CCCCCCC(=O)OC (stereo not given)	21%	32%
CCCCCC(O)/C=C/CCCC(=O)N(C)CCCCCCC(=O)O (stereo not given)	25%	25%
CCCCC[C@H](O)/C=C/[C@H]1[C@H](O)CC(=O)[C@@H]1CCCCCCC(=O)O [ALPROSTADIL]	74%	96%
CCCCC[C@H](O)/C=C/[C@@H]1[C@@H](C/C=C\CCCC(=O)O)[C@@H](O)C[C@H]1O [DINOPROST]	37%	42%
